Experimental data gathered from unrelated publications.
Compare with care: the assays were run in different laboratories.
MET: Hepatocyte growth factor receptor (MET, Homo sapiens, UniProt P08581)
MET M1250T: Hepatocyte growth factor receptor (MET, Homo sapiens, UniProt P08581, M1250T)
MET D1228H: Hepatocyte growth factor receptor (MET, Homo sapiens, UniProt P08581, D1228H)

| SMILES | target | read-out | mode | technique | tested at | endpoint | value |
| --- | --- | --- | --- | --- | --- | --- | --- |
| COc1cc(Cl)c(C(=O)N[C@@H](CN[C@H]2CC[C@@H](N)CC2)Cc2ccc(C#N)cc2)cc1-c1ccc(CN[C@H](C)c2ccc(C)cc2)o1 | MET | enzyme activity | inhibitor | – | 1 µM | remaining activity | 63% |
| Nc1cnc(N2CCc3cc(S(=O)(=O)Nc4c(F)cc(Cl)cc4F)cc(N4CCCC4=O)c32)nc1 | Hepatocyte growth factor receptor (MET, Homo sapiens, UniProt P08581, Y1235D) | cell-free assay | – | competition with immobilised ligand | 1 µM | remaining binding | 69% |
| Cc1cc(NC(=O)c2cccc3cc(-c4cccc5[nH]nc(N)c45)ccc23)ccc1F | MET | enzyme activity | inhibitor | – | 0.1 µM | activity vs control | 104% |
| CC(C)(O)[C@H]1CC[C@H](Nc2ccc3ncc(-c4cccc(C(F)(F)F)c4)n3n2)CC1 | MET | enzyme activity | inhibitor | – | 1 µM | remaining activity | 99.8% |
| N#CCCc1ccc2c(c1)-c1[nH]c3ccc([N+](=O)[O-])cc3c1CC(=O)N2 | MET | cell-free assay | – | – | 0.5 µM | remaining signal | 119% |
| Cc1sc(C(=O)NC2COC2)cc1-n1cc(NC(=O)Nc2c(F)cccc2Cl)cn1 | MET | enzyme activity | inhibitor | – | 10 µM | remaining activity | 77% |
| O=C(Nc1ccc(Cl)cc1)c1ccccc1NCc1ccncc1 | MET | cell-free assay | – | – | 0.5 µM | remaining signal | 92.2% |
| Cc1ccc(C(=O)Nc2ccc(CN3CCN(C)CC3)c(C(F)(F)F)c2)cc1C#Cc1cnc2cccnn12 | MET | cell-free assay | – | – | 23.5 nM | remaining signal | 92% |
| CC(C)(C)c1nc(-c2cccc(NS(=O)(=O)c3c(F)cccc3F)c2F)c(-c2ccnc(N)n2)s1 | MET | enzyme activity | inhibitor | radiometric | 1 µM | remaining activity | 89% |
| CNC(=O)c1cc2c(Oc3ccc(NC(=O)C4(C(=O)Nc5ccc(F)cc5)CC4)cc3)ccnc2cc1OC | Hepatocyte growth factor receptor (MET, Homo sapiens, UniProt P08581, D1228N) | enzyme activity | inhibitor | radiometric | 1 µM | inhibition | 100% |
| O=C(Nc1cnn(-c2csc(C(=O)NC3COC3)c2)c1)Nc1ccccc1Cl | MET | enzyme activity | inhibitor | – | 5 µM | remaining activity | 102% |
| CC(=O)Nc1c(C(C)=O)c(=O)n(C)c2nc(-c3ccc(Cl)cc3Cl)c(-c3ccc(Cl)cc3)cc12 | MET M1250T | cell-free assay | – | competition with immobilised ligand | 1 µM | remaining binding | 100% |
| CC/C(=N\NC(=O)NCc1cccc(O)c1)c1ccc(O)c(C)c1O | MET D1228H | enzyme activity | inhibitor | – | 0.1 µM | inhibition | -2.8% |
| COCCOc1nc(-c2ccc(Cl)nc2)nc2c1CN(C(=O)c1ncn3ccccc13)CC2 | MET | cell-free assay | – | competition with immobilised ligand | 0.1 µM | remaining binding | 100% |
| O=C1Nc2ccc(Cl)cc2C1=Cc1cc(Cl)c(O)c(Cl)c1 | MET | cell-free assay | – | – | 0.5 µM | remaining signal | 96.4% |
| Cc1cnc(NC2CCOCC2)nc1-n1cnc(C(=O)NC(CN)c2cc(F)cc(Cl)c2)c1 (stereo not shown) | MET | enzyme activity | inhibitor | radiometric | 1 µM | remaining activity | 101% |
| COc1cc(-c2cn(C3CCc4c(F)cccc4N(CC(F)(F)F)C3=O)nn2)ccc1-n1cnc(C)c1 (stereo not shown) | MET | cell-free assay | – | competition with immobilised ligand | 1 µM | remaining binding | 100% |
| Nc1ncnc2occ(-c3ccc(NC(=O)Nc4cc(C(F)(F)F)ccc4F)cc3)c12 | MET M1250T | cell-free assay | – | – | 20 µM | remaining signal | 4.1% |
| O=C(NCCCC1CCCCC1)c1ccc(CNC(=O)c2cnn(-c3ccccc3)c2C(F)(F)F)cc1 | MET M1250T | cell-free assay | – | competition with immobilised ligand | 0.1 µM | remaining binding | 76% |
| O=C1NC(=O)c2cc(Nc3ccc(F)cc3)c(Nc3ccc(F)cc3)cc21 | MET | cell-free assay | – | – | 0.5 µM | remaining signal | 96.7% |
| CC(=O)N1CCC(c2ccc(C(=O)NC(=N)N)cc2C(F)(F)F)CC1 | MET | cell-free assay | – | competition with immobilised ligand | 1 µM | remaining binding | 100% |
| Cc1ccc(NC(=O)c2ccc(C)c(C(F)(F)F)c2)cc1C#Cc1nn(C2CCC(O)CC2)c2ncnc(N)c12 (stereo not shown) | MET D1228H | cell-free assay | – | – | 10 µM | remaining signal | 124% |
